From ChEMBL document CHEMBL4196042, “Novel indanone derivatives as MAO B/H3R dual-targeting ligands for treatment of Parkinson's disease” (Eur J Med Chem, 2018)

Key:
[1] = biological target: T1, Amine oxidase [flavin-containing] A (Homo sapiens, UniProt P21397); test: Inhibition of human MAO-A expressed in baculovirus infected insect cell membranes at 10 uM using kynuramine as substrate by continuous spectrophotometric method relative to control
T1 sequence (P21397 whole entry): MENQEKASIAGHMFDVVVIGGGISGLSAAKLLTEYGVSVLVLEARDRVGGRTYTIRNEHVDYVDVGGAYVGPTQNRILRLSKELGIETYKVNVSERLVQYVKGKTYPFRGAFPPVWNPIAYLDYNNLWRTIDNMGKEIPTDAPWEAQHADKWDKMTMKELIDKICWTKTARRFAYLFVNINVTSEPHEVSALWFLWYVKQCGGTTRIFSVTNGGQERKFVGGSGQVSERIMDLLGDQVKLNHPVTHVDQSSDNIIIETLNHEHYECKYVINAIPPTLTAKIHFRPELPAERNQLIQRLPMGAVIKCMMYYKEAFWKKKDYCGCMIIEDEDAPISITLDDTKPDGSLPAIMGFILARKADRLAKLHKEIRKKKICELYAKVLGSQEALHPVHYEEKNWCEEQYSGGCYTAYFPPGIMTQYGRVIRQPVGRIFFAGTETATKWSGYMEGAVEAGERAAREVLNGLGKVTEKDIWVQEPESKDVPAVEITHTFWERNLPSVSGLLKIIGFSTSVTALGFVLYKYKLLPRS

Histamine H3 receptor [2] = biological target: T2, Histamine H3 receptor (Homo sapiens, UniProt Q9Y5N1); test: Displacement of [3H]-N-alpha-methylhistamine from human H3R expressed in HEK293 cell membranes after 90 mins by liquid scintillation counting method
T2 sequence (Q9Y5N1 whole entry): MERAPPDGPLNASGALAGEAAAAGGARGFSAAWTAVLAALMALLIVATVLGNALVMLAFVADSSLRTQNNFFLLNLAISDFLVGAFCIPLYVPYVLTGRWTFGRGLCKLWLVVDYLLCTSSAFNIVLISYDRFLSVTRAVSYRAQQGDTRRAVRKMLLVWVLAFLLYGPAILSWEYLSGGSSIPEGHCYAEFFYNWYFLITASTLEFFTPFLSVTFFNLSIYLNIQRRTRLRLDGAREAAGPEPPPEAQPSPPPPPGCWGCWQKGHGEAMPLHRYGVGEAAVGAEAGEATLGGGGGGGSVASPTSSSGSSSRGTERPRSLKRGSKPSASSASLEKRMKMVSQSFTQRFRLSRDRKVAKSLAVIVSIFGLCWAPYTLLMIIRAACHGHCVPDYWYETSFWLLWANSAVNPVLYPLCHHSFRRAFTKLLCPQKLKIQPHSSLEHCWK
How it was run: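 Membranes (20 µg) from HEK-293 cells stably expressing human H3R were incubated with 2 nM [3H]-N-α-methylhistamine and at least seven test concentrations. Incubation was 90 min at room temperature, with shaking, in 75 mM Tris/HCl (pH 7.4), 12.5 mM MgCl2 and 100 mM NaCl. Nonspecific binding used 10 µM pitolisant. Counting was by liquid scintillation; Ki came from Cheng-Prusoff on one-site competition fits, at least in duplicate.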

[3] = biological target: T3, Amine oxidase [flavin-containing] B (Homo sapiens, UniProt P27338); test: Inhibition of human MAO-B expressed in baculovirus infected insect cell membranes at 10 uM using kynuramine as substrate by continuous spectrophotometric method relative to control
T3 sequence (P27338 whole entry): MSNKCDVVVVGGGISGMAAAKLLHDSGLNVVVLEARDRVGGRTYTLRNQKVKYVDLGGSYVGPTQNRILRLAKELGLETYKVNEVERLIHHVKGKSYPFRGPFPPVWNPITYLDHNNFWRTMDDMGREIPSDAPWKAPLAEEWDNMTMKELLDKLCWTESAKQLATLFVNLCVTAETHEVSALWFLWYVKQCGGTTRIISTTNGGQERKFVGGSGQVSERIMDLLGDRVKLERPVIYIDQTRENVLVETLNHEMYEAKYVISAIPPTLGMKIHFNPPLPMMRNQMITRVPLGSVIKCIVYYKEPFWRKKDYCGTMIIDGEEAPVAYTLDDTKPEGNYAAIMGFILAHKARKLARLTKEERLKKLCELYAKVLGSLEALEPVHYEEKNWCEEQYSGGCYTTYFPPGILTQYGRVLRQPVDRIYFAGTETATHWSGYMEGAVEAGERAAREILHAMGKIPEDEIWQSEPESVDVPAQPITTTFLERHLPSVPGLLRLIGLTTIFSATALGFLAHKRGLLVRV

Homo sapiens = species on record: Homo sapiens; test: Selectivity index, ratio of IC50 for human MAO-A expressed in baculovirus infected insect cell membranes without preincubation with enzyme to IC50 for human MAO-B expressed in baculovirus infected insect cell membranes without preincubation with enzyme
How it was run: (§1)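 Human recombinant membrane-bound MAO A and MAO B were tested with inhibitor at 0.001–100 µM and kynuramine at 2×KM. Conditions were 50 mM potassium phosphate, pH 7.4, 20 min at 37°C, no preincubation, with NaOH stop and fluorimetric 4-hydroxyquinoline read-out. IC50 came from a three-parameter log-inhibitor fit with the bottom fixed at zero, from at least three independent experiments in at least duplicate. SI = IC50 MAO A / IC50 MAO B.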

[4] = biological target: T1, Amine oxidase [flavin-containing] A; test: Inhibition of human MAO-A expressed in baculovirus infected insect cell membranes using kynuramine as substrate after 15 to 20 mins by discontinuous fluorimetric method
How it was run: as §1

[5] = biological target: T3, Amine oxidase [flavin-containing] B; test: Inhibition of human MAO-B expressed in baculovirus infected insect cell membranes using kynuramine as substrate after 15 to 20 mins by discontinuous fluorimetric method
Histamine H3 receptor [6] = biological target: T2, Histamine H3 receptor; test: Displacement of [125I]iodoproxyfan from human H3R expressed in CHOK1 cell membranes after 60 mins by gamma counting method
[7] = biological target: T3, Amine oxidase [flavin-containing] B; test: Inhibition of human MAO-B expressed in baculovirus infected insect cell membranes using kynuramine as substrate preincubated for 30 mins followed by substrate addition measured after 15 to 20 mins by discontinuous fluorimetric method
[8] = biological target: T3, Amine oxidase [flavin-containing] B; test: Inhibition of human MAO-B expressed in baculovirus infected insect cell membranes at 2 uM using kynuramine as substrate after 15 to 20 mins by discontinuous fluorimetric method relative to control
How it was run: (§2)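 Single-point screen (10, 2 or 5 µM) on human recombinant membrane-bound MAO A or MAO B. Kynuramine was used at 2×KM (KM 30 µM for MAO A, 20 µM for MAO B) in 50 mM potassium phosphate, pH 7.4, 37°C for 20 min, started with enzyme and stopped with 2 N NaOH. 4-Hydroxyquinoline was read fluorimetrically (Ex 320, Em 405 nm) as % of no-inhibitor control; at least two independent experiments in duplicate.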

[9] = biological target: T3, Amine oxidase [flavin-containing] B; test: Reversible inhibition of human MAO-B expressed in baculovirus infected insect cell membranes using excess of kynuramine substrate preincubated for 30 to 60 mins followed by 50 fold compound dilution by fluorimetric method
How it was run: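 MAO B (10 ng/µL) was preincubated with inhibitor at 10× IC50 for 0, 30 or 60 min at 37°C. […] Residual activity was measured fluorimetrically at saturating kynuramine (10×KM), as % of the matched no-inhibitor control. Data are from at least two independent experiments in duplicate, global fit.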

[10] = biological target: T3, Amine oxidase [flavin-containing] B; test: Inhibition of human MAO-B expressed in baculovirus infected insect cell membranes at 5 uM using kynuramine as substrate after 15 to 20 mins by discontinuous fluorimetric method relative to control
How it was run: as §2

Row | Structure (SMILES) | inhibition at 10 µM [1] [%] | Ki (Histamine H3 receptor [2]) [nM] | inhibition at 10 µM [3] [%] | Ratio IC50 (Homo sapiens) | IC50 [4] [nM] | IC50 [5] [nM] | Ki (Histamine H3 receptor [6]) [nM] | IC50 [7] [nM] | inhibition at 2 µM [8] [%] | inhibition (INH) [9] | inhibition at 5 µM [10] [%]
1 | O=C1CCc2ccc(OCCCN3CCCCC3)cc21 | ≤ 25 | 304 | 51 to 75 | – | – | – | – | – | – | – | –
2 | O=C1/C(=C/c2ccccc2)Cc2ccc(OCCCN3CCCCC3)cc21 | ≤ 25 | 39 | 51 to 75 | – | – | – | – | – | – | – | –
3 | O=C1/C(=C/c2ccc(OCCCN3CCCCC3)cc2)Cc2ccc(OCc3ccc(Br)cc3)cc21 | – | 32 | – | 3.7 | 5510 | 1460 | – | 232 | 51 to 75 | Active | –
4 | O=C1CCc2cc(OCCN3CCCCC3)ccc21 | ≤ 25 | 205 | 26 to 50 | – | – | – | – | – | – | – | –
5 | O=C1CCc2ccc(OCCN3CCCC3)cc21 | ≤ 25 | 6120 | 26 to 50 | – | – | – | – | – | – | – | –
6 | O=C1/C(=C/c2ccccc2)Cc2ccc(OCCN3CCCCC3)cc21 | ≤ 25 | 696 | 76 to 100 | – | – | – | – | – | – | – | –
7 | O=C1CCc2cc(OCCN3CCCC3)ccc21 | 26 to 50 | 345 | ≤ 25 | – | – | – | – | – | – | – | –
8 | COc1ccc2c(c1)C/C(=C\c1ccc(OCCCN3CCCCC3)cc1)C2=O | ≤ 25 | 33 | 51 to 75 | – | – | – | – | – | – | – | –
9 | O=C1CCc2cc(OCCCN3CCCCC3)ccc21 | ≤ 25 | 159 | 26 to 50 | – | – | – | – | – | – | – | –

The next compounds have a lower Ki (Histamine H3 receptor [2]) than those just listed; values first:

Row | inhibition at 10 µM [1] [%] | Ki (Histamine H3 receptor [2]) [nM] | inhibition at 10 µM [3] [%] | Ratio IC50 (Homo sapiens) | IC50 [4] [nM] | IC50 [5] [nM] | Ki (Histamine H3 receptor [6]) [nM] | IC50 [7] [nM] | inhibition at 2 µM [8] [%] | inhibition (INH) [9] | inhibition at 5 µM [10] [%] | Structure (SMILES)
10 | – | 11 | – | > 12 | > 50000 | 3880 | 1.6 | – | – | – | – | O=C(c1ccc(OCCCN2CCCCC2)cc1)C1CC1
11 | 51 to 75 | 11 | 51 to 75 | – | – | – | – | – | – | – | – | COc1ccc2c(c1)C(=O)/C(=C/c1ccc(OCCCN3CCCCC3)cc1)C2
12 | – | 6.5 | – | > 36 | > 10000 | 276 | – | 262 | – | Active | 76 to 100 | O=C1/C(=C/c2ccc(OCCCN3CCCCC3)cc2)Cc2cc(OCc3ccc(Br)cc3)ccc21
13 | ≤ 25 | 3.9 | 51 to 75 | – | – | – | – | – | – | – | – | O=C1/C(=C/c2ccccc2)Cc2cc(OCCCN3CCCCC3)ccc21
14 | – | 2.2 | 76 to 100 | 4.8 | 9180 | 1930 | – | 541 | – | Active | – | O=C1/C(=C/c2ccc(OCCCN3CCCCC3)cc2)Cc2cc(F)ccc21
15 | ≤ 25 | 2.1 | 51 to 75 | – | – | – | – | – | – | – | – | O=C1/C(=C/c2ccc(OCCCN3CCCCC3)cc2)Cc2ccccc21
